Test [1] is described as follows: Concentration to inhibit growth of v-src-transformed cells (SR-3Y1 cells) after 72 h exposure. The class given is functional. The settings on record: Rattus norvegicus, SR3Y1, 72 h. An outline of the steps: (§1)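 Cells precultured 24 h in DMEM with 10% fetal calf serum, then exposed to drug for 72 h. Viability read by MTT assay. IC50 taken as concentration giving 50% growth inhibition relative to control cultures.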

A further test deals with NRK. In words: Concentration to inhibit growth of normal rat kidney epithelial cells (NRK cells) after 72 hr exposure. The class given is functional, cell-based. Summed up: as §1
The test system of another test is 3Y1 cell line. Briefly: Concentration to inhibit growth of normal rat fibroblast cells (3Y1-B cells) after 72 h exposure. The class given is functional, cell-based. As to conditions: 3Y1, 72 h. Summed up: as §1
Test [2] is described as follows: Concentration to inhibit growth of normal rat K-ras-transformed cells (KNRK 5.2 cells) after 72 hr exposure. The class given is functional. An outline of the steps:
as §1

Test [3] concerns the target Proto-oncogene tyrosine-protein kinase Src (Rattus norvegicus, UniProt Q9WUD9). In words: Inhibition of v-Src tyrosine kinase autophosphorylation in SR3Y1 cells after 15 hr exposure. The class given is cell-based. An outline of the steps:
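SR-3Y1 cells exposed to drug 15 h, lysed on ice 20 min in Tris pH 7.5 RIPA-type buffer with protease inhibitors and 1 mM vanadate. Equal-protein lysates run on SDS-PAGE, blotted with anti-phosphotyrosine antibody, HRP secondary, ECL detection. IC50 = concentration halving tyrosine phosphorylation.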

Data on 22 compounds can be found in ChEMBL document CHEMBL1145797, “Synthesis and antitumor activity of novel O-carbamoylmethyloxime derivatives of radicicol” (J Med Chem, 2003).

Bounds are passed on as bounds.

Take `C[C@@H]1C[C@H]2O[C@@H]2\C=C/C=C/C(=N\OCC(=O)N2CCCC2)Cc2c(Cl)c(O)cc(O)c2C(=O)O1`: the half-maximal inhibitory concentration (IC50) (usually the concentration needed to halve the response being measured) in test [1] turned out to be 20 nM; in the test with NRK, 34 nM; with 3Y1 cell line it was 55 nM; in test [2] it was 39 nM; in test [3], 70 nM.
For `C[C@@H]1C[C@H]2O[C@@H]2\C=C/C=C/C(=N\OCC(=O)N(CCO)CCO)Cc2c(Cl)c(O)cc(O)c2C(=O)O1`, in that order: 1100 nM, greater than 3000 nM, greater than 3000 nM, 2900 nM and greater than 1000 nM.
For `CCN(CC)CCNC(=O)CO\N=C1/C=C/C=C\[C@H]2O[C@@H]2C[C@@H](C)OC(=O)c2c(O)cc(O)c(Cl)c2C1` the same measures were 2300 nM, greater than 3000 nM, greater than 3000 nM, greater than 3000 nM and greater than 1000 nM.
For `CCOCCNC(=O)CO\N=C1/C=C/C=C\[C@H]2O[C@@H]2C[C@@H](C)OC(=O)c2c(O)cc(O)c(Cl)c2C1` the same measures were 93 nM, 260 nM, 390 nM, 230 nM and greater than 1000 nM.
As for `C[C@@H]1C[C@H]2O[C@@H]2\C=C/C=C/C(=N\OCC(=O)Nc2cccnc2)Cc2c(Cl)c(O)cc(O)c2C(=O)O1`, the IC50 in test [1] is 51 nM; with NRK, 240 nM; in the test with 3Y1 cell line, 200 nM; in test [2], 120 nM; in test [3], 54 nM.
In the case of `CCN(CC)c1ccc(NC(=O)CO\N=C2/C=C/C=C\[C@H]3O[C@@H]3C[C@@H](C)OC(=O)c3c(O)cc(O)c(Cl)c3C2)cc1`, the IC50 in test [1] is 100 nM; with NRK, 520 nM; with 3Y1 cell line, 490 nM; in test [2], 240 nM; in test [3], less than 10 nM.
For `C[C@@H]1C[C@H]2O[C@@H]2\C=C/C=C/C(=N\OCC(=O)NC2CCCCC2)Cc2c(Cl)c(O)cc(O)c2C(=O)O1`, in that order: 5.7 nM, 190 nM, 67 nM, 73 nM and 210 nM.
As for `COc1ccc(NC(=O)CO\N=C2/C=C/C=C\[C@H]3O[C@@H]3C[C@@H](C)OC(=O)c3c(O)cc(O)c(Cl)c3C2)cc1`, the half-inhibitory concentration (IC50) in test [1] worked out at 58 nM; in the test on NRK, 260 nM; in the test on 3Y1 cell line it was 100 nM; in test [2], 81 nM; in test [3], 390 nM.
`C[C@@H]1C[C@H]2O[C@@H]2\C=C/C=C/C(=N\OCC(=O)NCCc2cccn2C)Cc2c(Cl)c(O)cc(O)c2C(=O)O1`: the half-maximal inhibitory concentration (IC50) in test [1] is 84 nM; in the test with NRK it was 1200 nM; in the test with 3Y1 cell line, 600 nM; in test [2] it was 380 nM; in test [3] it was greater than 1000 nM.
For `C[C@@H]1C[C@H]2O[C@@H]2\C=C/C=C/C(=N\OCC(=O)NC2CCCC2)Cc2c(Cl)c(O)cc(O)c2C(=O)O1` the same measures were 9.8 nM, 41 nM, 41 nM, 45 nM and 14 nM.
For `C[C@@H]1C[C@H]2O[C@@H]2\C=C/C=C/C(=N\OCC(=O)N2CCCCCC2)Cc2c(Cl)c(O)cc(O)c2C(=O)O1`, in that order: less than 4.1 nM, 7.3 nM, less than 4.1 nM, 6.4 nM and 67 nM.
Consider `C[C@@H]1C[C@H]2O[C@@H]2\C=C/C=C/C(=N\OCC(=O)N2CCC(C(N)=O)CC2)Cc2c(Cl)c(O)cc(O)c2C(=O)O1`, for which the IC50 (in test [1]; in the test with NRK; with 3Y1 cell line; in test [2]) was greater than 3000 nM each time.
For `C[C@@H]1C[C@H]2O[C@@H]2\C=C/C=C/C(=N\OCC(=O)NCc2cccnc2)Cc2c(Cl)c(O)cc(O)c2C(=O)O1`, the IC50 in test [1] is 290 nM; in the test on NRK it was 510 nM; in the test with 3Y1 cell line, 670 nM; in test [2] it was 480 nM; in test [3], greater than 1000 nM.
Regarding `C[C@@H]1C[C@H]2O[C@@H]2\C=C/C=C/C(=N\OCC(=O)N2CCC(N3CCCCC3)CC2)Cc2c(Cl)c(O)cc(O)c2C(=O)O1`, the half-maximal inhibitory concentration (IC50) was greater than 3000 nM in test [1], 3000 nM with NRK, greater than 3000 nM in the test with 3Y1 cell line and greater than 3000 nM in test [2].
On to `C[C@@H]1C[C@H]2O[C@@H]2\C=C/C=C/C(=N\OCC(=O)N2CCOCC2)Cc2c(Cl)c(O)cc(O)c2C(=O)O1`, for which the IC50 in test [1] turned out to be 130 nM; in the test with NRK, 340 nM; in the test on 3Y1 cell line, 310 nM; in test [2] it was 340 nM; in test [3] it was 140 nM.
Turning to `C[C@@H]1C[C@H]2O[C@@H]2\C=C/C=C/C(=N\OCC(=O)Nc2ccccc2)Cc2c(Cl)c(O)cc(O)c2C(=O)O1`, the IC50 was determined as 120 nM in test [1]; 320 nM with NRK; 620 nM with 3Y1 cell line; 290 nM in test [2]; 43 nM in test [3].
`C[C@@H]1C[C@H]2O[C@@H]2\C=C/C=C/C(=N\OCC(=O)NCC2CCCCC2)Cc2c(Cl)c(O)cc(O)c2C(=O)O1`: the IC50 in test [1] came out at 20 nM; with NRK, 210 nM; in the test on 3Y1 cell line it was 180 nM; in test [2] it was 140 nM; in test [3], 17 nM.
For `COC(=O)CNC(=O)CO\N=C1/C=C/C=C\[C@H]2O[C@@H]2C[C@@H](C)OC(=O)c2c(O)cc(O)c(Cl)c2C1`, the concentration for half-maximal inhibition (IC50) in test [1] was determined as 240 nM; in the test on NRK it was 700 nM; in the test with 3Y1 cell line it was 790 nM; in test [2], 570 nM; in test [3], 360 nM.
For the compound `C[C@@H]1C[C@H]2O[C@@H]2\C=C/C=C/C(=N\OCC(=O)N2CCN(C)CC2)Cc2c(Cl)c(O)cc(O)c2C(=O)O1`, the half-maximal inhibitory concentration (IC50) in test [1] amounted to 470 nM; with NRK it was 1200 nM; in the test with 3Y1 cell line, 1000 nM; in test [2], 1500 nM.
As for `C[C@@H]1C[C@H]2O[C@@H]2\C=C/C=C/C(=N\OCC(=O)N2CCC(O)CC2)Cc2c(Cl)c(O)cc(O)c2C(=O)O1`, the half-inhibitory concentration (IC50) (in test [1]; with NRK; in the test with 3Y1 cell line; in test [2]) was greater than 3000 nM throughout.
Turning to `C[C@@H]1C[C@H]2O[C@@H]2/C=C\C=C\C(=O)Cc2c(Cl)c(O)cc(O)c2C(=O)O1` [RADICICOL], the half-maximal inhibitory concentration (IC50) turned out to be 59 nM in test [1]; 290 nM with NRK; 700 nM in the test with 3Y1 cell line; 110 nM in test [2]; 180 nM in test [3].
For `C[C@@H]1C[C@H]2O[C@@H]2\C=C/C=C/C(=N\OCC(=O)NCCO)Cc2c(Cl)c(O)cc(O)c2C(=O)O1`, in that order: 1500 nM, greater than 3000 nM, 2800 nM, 2200 nM and greater than 1000 nM.
